Test results as given in ChEMBL document CHEMBL4184226, “Design and synthesis of novel senkyunolide analogues as neuroprotective agents” (2018).
Activity calls are given as the source filed them. The calls are words filed in the database; no cut-off is given here.

How the values were obtained:
Assay type in all cases: functional, cell-based
[1] = test system: HT-22; assay: Neuroprotective activity against oxygen glucose deprivation-induced cell death in mouse HT22 cells assessed as increase cell survival at 6.25 to 100 uM by MTT assay
Summary of the method: (§1)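 Mouse hippocampal HT-22 cells were split into blank control, OGD model and treated groups. Treated cells were exposed to oxygen glucose deprivation with test compound at 5 concentrations. The reference compound was dosed at 10 times the test-compound level. Viability was read by MTT and compared against the control and model groups. Each assay was run in triplicate.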

[2] = test system: HT-22; assay: Neuroprotective activity against H2O2-induced oxidative stress-mediated cell death in mouse HT22 cells assessed as compound level causing increase cell survival at 1 to 100 uM by MTT assay
[3] = test system: HT-22; assay: Neuroprotective activity against oxygen glucose deprivation-induced cell death in mouse HT22 cells assessed as increase cell survival at 100 uM by MTT assay; summary of the method: as §1

| SMILES | Activity [1] | Activity [2] | Activity [3] |
| --- | --- | --- | --- |
| CCC/C=C1/Oc2ccc(OC(=O)CCC(=O)OCCCCOc3no[n+]([O-])c3S(=O)(=O)c3ccccc3)cc2C1=O | Dose-dependent effect | Active | – |
| CCC/C=C1/Oc2cc(OC)ccc2C1=O | Dose-dependent effect | Active | – |
| CCC/C=C1/Oc2c(ccc(OC)c2OC)C1=O | Dose-dependent effect | – | – |
| CCC/C=C1/Oc2ccc(OC(=O)CCC(=O)OC(C)CCOc3no[n+]([O-])c3S(=O)(=O)c3ccccc3)cc2C1=O (stereo unspecified) | Dose-dependent effect | – | – |
| CCC/C=C1/C(=O)Oc2ccccc21 | Dose-dependent effect | – | – |
| CCC/C=C1/Oc2ccc(OC(=O)CCC(=O)OC/C=C/COc3no[n+]([O-])c3S(=O)(=O)c3ccccc3)cc2C1=O | Dose-dependent effect | – | – |
| CCCCC1Oc2c(ccc(OC)c2OC)C1=O (stereo unspecified) | Dose-dependent effect | – | – |
| CCC/C=C1/C(=O)Oc2ccc(OC)cc21 | Dose-dependent effect | – | – |
| CCC/C=C1/Oc2ccc(OC(=O)CCC(=O)OCCCOc3no[n+]([O-])c3S(=O)(=O)c3ccccc3)cc2C1=O | Dose-dependent effect | Active | Active |
| CCC/C=C1/C(=O)Oc2cc(OC)ccc21 | Dose-dependent effect | – | – |
| CCCCC1Oc2cc(OC)ccc2C1=O (stereo unspecified) | Dose-dependent effect | – | – |
| CCC/C=C1/Oc2ccccc2C1=O | Dose-dependent effect | – | – |
